Laboratory results published in ChEMBL document CHEMBL3745639, “Structure-activity relationships for lipoprotein lipase agonists that lower plasma triglycerides in vivo” (Eur J Med Chem, 2015).
Activity calls are given as the source filed them. Unless noted, no cut-off for these calls is given here.

Tests used:
[1] = test system: Mus musculus; experiment: Hypolipidemic activity in C57B16/J mouse assessed as reduction in plasma triglyceride level at 10 mg/kg, ip qd administered for 4 days followed by olive oil injection through oral gavage one hour post last dose measured at 180 mins; type: functional, organism-based
Outline: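 Female C57B16/J mice, 8-9 weeks, about 18 g, n = 8/group. Given 10 mg/kg i.p. once daily for 4 days, 0.5 ml in PBS pH 7.4 with 3% DMSO and 0.2% Triton X-100. Fasted 8 h before the last dose, then 0.2 ml oral olive oil gavage 1 h after it. Tail-vein EDTA plasma taken at baseline and every 60 min to 180 min. TG measured enzymatically, reported as mean ± SD.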

[2] = biological target: T1, Lipoprotein lipase (Bos taurus) (UniProt P11151); experiment: Induction of bovine LPL stabilization using intralipid as substrate at 25 uM preincubated for 10 mins with human recombinant ANGPTL4 followed by substrate addition measured after 45 mins relative to control
T1 sequence (whole entry): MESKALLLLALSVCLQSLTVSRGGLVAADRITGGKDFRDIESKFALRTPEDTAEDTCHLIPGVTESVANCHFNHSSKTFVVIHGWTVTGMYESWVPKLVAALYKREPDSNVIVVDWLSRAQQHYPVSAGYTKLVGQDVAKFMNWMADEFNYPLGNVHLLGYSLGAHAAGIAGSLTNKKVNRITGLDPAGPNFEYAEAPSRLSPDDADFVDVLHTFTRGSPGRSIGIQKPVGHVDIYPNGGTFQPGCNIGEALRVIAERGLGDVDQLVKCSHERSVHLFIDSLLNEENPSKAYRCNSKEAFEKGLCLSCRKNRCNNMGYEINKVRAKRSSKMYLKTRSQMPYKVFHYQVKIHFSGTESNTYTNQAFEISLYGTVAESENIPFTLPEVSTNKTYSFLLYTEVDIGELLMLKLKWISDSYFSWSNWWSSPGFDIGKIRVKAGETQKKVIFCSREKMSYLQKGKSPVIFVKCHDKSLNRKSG
Outline: (§1)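 Compound in DMSO in buffer (50 mM potassium phosphate pH 7.4, 0.15 M NaCl, 0.01% Triton X-100), with human ANGPTL4 N-terminal fragment (aa 26-184, 75 nM final) and bovine LPL (15 nM final). Preincubated 10 min at 25 °C with shaking. Stopped after 45 min with 2.5% Triton X-100, and NEFA measured enzymatically. Activity normalised between DMSO+LPL+ANGPTL4 (0%) and DMSO+LPL (100%).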

[3] = biological target: T1, Lipoprotein lipase (Bos taurus); experiment: Induction of bovine LPL stabilization using intralipid as substrate at 12.5 uM preincubated for 10 mins with human recombinant ANGPTL4 followed by substrate addition measured after 45 mins relative to control; outline: as §1
[4] = biological target: T1, Lipoprotein lipase (Bos taurus); experiment: Induction of bovine LPL stabilization using intralipid as substrate at 6.25 uM preincubated for 10 mins with human recombinant ANGPTL4 followed by substrate addition measured after 45 mins relative to control; outline: as §1
[5] = biological target: T1, Lipoprotein lipase (Bos taurus); experiment: Induction of bovine LPL stabilization using intralipid as substrate at 3.12 uM preincubated for 10 mins with human recombinant ANGPTL4 followed by substrate addition measured after 45 mins relative to control; outline: as §1
[6] = biological target: T2, Lipoprotein lipase (Bos taurus, UniProt P11151); experiment: Induction of bovine LPL stabilization using intralipid as substrate preincubated for 10 mins with human recombinant ANGPTL4 followed by substrate addition measured after 45 mins relative to control; outline: as §1
T2 sequence (P11151 whole entry): T1 sequence (whole entry)

[7] = test system: Plasma; experiment: Drug level in human plasma treated with 1,3-Dioxo-2-(4-(piperidin-1-yl)-3-(p-tolylcarbamoyl)phenyl)isoindoline-5-carboxylic acid at 10 uM after 24 hrs by LC-MS/MS analysis; type: ADME, cell-free

Compound	Activity [1]	Activity [2]	Activity [3]	Activity [4]	Activity [5]	EC50 [6] [µM]	Drug metabolism [7]
Cc1ccc(NC(=O)c2cc(-c3nc4ccc(C(=O)O)cc4[nH]3)ccc2N2CCCCC2)cc1	Active	49%	inactive	inactive	inactive		
Cc1ccc(NC(=O)c2cc(-n3cc4cc(C(=O)O)ccc4n3)ccc2N2CCCCC2)cc1	Active	89.7%	90.6%	11.2%	inactive	5	
Cc1ccc(NC(=O)c2cc(N)ccc2N2CCCCC2)cc1		inactive	inactive	inactive	inactive		metabolite_detected
Cc1ccc(NC(=O)c2cc(NC(=O)c3ccc(C(=O)O)cc3C(=O)O)ccc2N2CCCCC2)cc1		30.6%	inactive	inactive	inactive		metabolite_detected
Cc1ccc(NC(=O)c2cc(NC(=O)c3cc(C(=O)O)ccc3C(=O)O)ccc2N2CCCCC2)cc1		38.8%	inactive	inactive	inactive		metabolite_detected
Cc1cccc(NC(=O)c2cc(N3C(=O)c4ccc(C(=O)O)cc4C3=O)ccc2N2CCCCC2)c1		56.6%	38.6%	inactive	inactive		
Cc1ccc(NC(=O)c2cc(N3C(=O)c4cccc(C(=O)O)c4C3=O)ccc2N2CCCCC2)cc1		inactive	inactive	inactive	inactive		
CCc1ccc(NC(=O)c2cc(N3C(=O)c4ccc(C(=O)O)cc4C3=O)ccc2Nc2ccccc2)cc1		60%	60.3%	37.6%	inactive		
Cc1ccc(NC(=O)c2cc(-c3cc4cc(C(=O)O)ccc4[nH]3)ccc2N2CCCCC2)cc1	Active	24.5%	85.5%	101%	35%		
O=C(O)c1ccc2c(c1)C(=O)N(c1ccc(N3CCCCC3)c(C(=O)NCc3cccnc3)c1)C2=O		inactive	inactive	inactive	inactive		
Cc1ccc(NC(=O)c2cc(N3C(=O)c4ccc(C#N)cc4C3=O)ccc2N2CCCCC2)cc1		inactive	inactive	inactive	inactive		
Cc1ccc(NC(=O)c2cc(Nc3ccccc3)cc(N3C(=O)c4ccc(C(=O)O)cc4C3=O)c2)cc1		89.4%	73.1%	4.2%	inactive		
O=C(O)c1ccc2c(c1)C(=O)N(c1ccc(NCc3cccnc3)c(C(=O)NCc3cccnc3)c1)C2=O		inactive	inactive	inactive	inactive		
CCCCCCNC(=O)c1cc(N2C(=O)c3ccc(C(=O)O)cc3C2=O)ccc1NCCCCCC		67.8%	31.8%	19.3%	4%		
O=C(O)c1ccc2c(c1)C(=O)N(c1ccc(N3CCCCC3)c(C(=O)Nc3ccccc3-c3ccccc3)c1)C2=O		68.5%	63.3%	60.1%	inactive		
Cc1ccc(NC(=O)c2cc(N3C(=O)c4ccc(Br)cc4C3=O)ccc2N2CCCCC2)cc1		inactive	inactive	inactive	inactive		
Cc1ccc(NC(=O)c2cccc(N3CCCCC3)c2N2C(=O)c3ccc(C(=O)O)cc3C2=O)cc1		7.3%	inactive	inactive	inactive		
